According to ChEMBL document CHEMBL4699539, “Dual antagonists of α5β1/αvβ1 integrin for airway hyperresponsiveness” (Bioorg Med Chem Lett, 2020):
Calls of active or inactive are those of the source. No cut-off for these calls is given here.

Experiments:
Integrin alpha-V/beta-5 = Integrin alpha-V/beta-5 (Homo sapiens, UniProt P06756+P18084); assay: Inhibition of alphavbeta5 integrin (unknown origin) by solid phase binding assay; type: protein-complex assay
Integrin alpha-V/beta-3 [1] = biological target: T1, Integrin alpha-V/beta-3 (Homo sapiens, UniProt P05106+P06756); assay: Inhibition of alphavbeta3 integrin (unknown origin) by solid phase binding assay; type: protein-complex assay
Integrin alpha-V/beta-1 [2] = biological target: T2, Integrin alpha-V/beta-1 (Homo sapiens, UniProt P05556+P06756); assay: Inhibition of alphavbeta1 integrin (unknown origin) by solid phase binding assay; type: protein-complex assay
Integrin alpha-V/beta-6 = Integrin alpha-V/beta-6 (Homo sapiens, UniProt P06756+P18564); assay: Inhibition of alphavbeta6 integrin (unknown origin) by solid phase binding assay; type: protein-complex assay
Integrin alpha-5/beta-1 [3] = biological target: T3, Integrin alpha-5/beta-1 (Homo sapiens, UniProt P05556+P08648); assay: Inhibition of alpha5beta1 integrin (unknown origin) by solid phase binding assay; type: protein-complex assay
Integrin alpha-V/beta-8 = Integrin alpha-V/beta-8 (Homo sapiens, UniProt P06756+P26012); assay: Inhibition of alphavbeta8 integrin (unknown origin) by solid phase binding assay; type: protein-complex assay
Sequence of Integrin alpha-V/beta-8 (P06756 31-889 limits assumed): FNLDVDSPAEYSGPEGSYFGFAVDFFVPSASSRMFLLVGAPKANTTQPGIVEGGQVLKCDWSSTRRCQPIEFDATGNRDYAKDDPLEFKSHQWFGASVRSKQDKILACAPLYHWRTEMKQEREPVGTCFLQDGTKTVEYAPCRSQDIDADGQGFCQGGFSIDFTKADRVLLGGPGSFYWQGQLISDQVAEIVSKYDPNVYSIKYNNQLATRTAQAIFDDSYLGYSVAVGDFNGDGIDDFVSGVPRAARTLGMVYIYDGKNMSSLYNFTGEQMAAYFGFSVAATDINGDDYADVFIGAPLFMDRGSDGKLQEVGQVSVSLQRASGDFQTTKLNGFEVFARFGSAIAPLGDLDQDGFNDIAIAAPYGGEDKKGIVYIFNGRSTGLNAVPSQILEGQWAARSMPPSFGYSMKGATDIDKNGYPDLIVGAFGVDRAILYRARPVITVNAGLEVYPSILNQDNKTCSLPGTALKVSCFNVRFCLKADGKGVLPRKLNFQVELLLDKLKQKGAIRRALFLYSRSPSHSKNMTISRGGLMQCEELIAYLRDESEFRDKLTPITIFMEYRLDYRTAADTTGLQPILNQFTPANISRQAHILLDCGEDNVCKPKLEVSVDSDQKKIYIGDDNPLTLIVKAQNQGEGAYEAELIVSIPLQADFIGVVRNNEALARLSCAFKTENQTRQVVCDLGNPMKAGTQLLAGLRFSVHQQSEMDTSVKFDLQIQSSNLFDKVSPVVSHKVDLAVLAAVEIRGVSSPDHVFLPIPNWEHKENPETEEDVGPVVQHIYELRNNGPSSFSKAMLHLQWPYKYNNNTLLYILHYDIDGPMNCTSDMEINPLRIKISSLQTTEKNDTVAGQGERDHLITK
Sequence of Integrin alpha-V/beta-8 (P06756 891-1048 limits assumed): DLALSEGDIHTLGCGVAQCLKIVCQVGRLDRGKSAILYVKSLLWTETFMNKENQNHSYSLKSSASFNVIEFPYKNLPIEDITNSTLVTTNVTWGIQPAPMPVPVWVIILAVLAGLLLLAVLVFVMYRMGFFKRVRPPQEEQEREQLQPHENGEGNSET
Sequence of Integrin alpha-V/beta-8 (P26012 43-769 limits assumed): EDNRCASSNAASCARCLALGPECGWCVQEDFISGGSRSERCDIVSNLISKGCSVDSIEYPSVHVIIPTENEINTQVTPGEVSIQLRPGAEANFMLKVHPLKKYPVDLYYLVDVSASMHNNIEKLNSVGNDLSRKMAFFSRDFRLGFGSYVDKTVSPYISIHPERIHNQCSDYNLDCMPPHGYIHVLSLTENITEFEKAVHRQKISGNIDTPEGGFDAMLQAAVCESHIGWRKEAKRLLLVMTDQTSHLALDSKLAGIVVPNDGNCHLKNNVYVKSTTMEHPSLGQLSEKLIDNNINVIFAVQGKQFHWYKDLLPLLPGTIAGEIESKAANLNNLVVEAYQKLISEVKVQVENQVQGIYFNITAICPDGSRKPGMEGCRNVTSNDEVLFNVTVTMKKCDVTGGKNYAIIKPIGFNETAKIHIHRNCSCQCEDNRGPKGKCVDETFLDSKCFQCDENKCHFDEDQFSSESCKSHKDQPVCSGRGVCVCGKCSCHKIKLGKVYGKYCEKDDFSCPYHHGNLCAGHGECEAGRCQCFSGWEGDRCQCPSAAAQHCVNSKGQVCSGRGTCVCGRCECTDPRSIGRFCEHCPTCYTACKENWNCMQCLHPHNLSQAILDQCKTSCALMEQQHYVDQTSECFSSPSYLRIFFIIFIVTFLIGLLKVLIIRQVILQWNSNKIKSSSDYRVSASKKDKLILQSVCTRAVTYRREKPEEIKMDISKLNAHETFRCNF

Homo sapiens = organism: Homo sapiens; assay: Selectivity index, ratio of IC50 for alphavbeta3 integrin (unknown origin) to IC50 for alpha4beta1 integrin (unknown origin) by solid phase binding assay
Integrin alpha-4/beta-1 = Integrin alpha-4/beta-1 (Homo sapiens, UniProt P05556+P13612); assay: Inhibition of alpha4beta1 integrin (unknown origin) by solid phase binding assay; type: protein-complex assay
Sequence of Integrin alpha-4/beta-1 (P05556 whole entry): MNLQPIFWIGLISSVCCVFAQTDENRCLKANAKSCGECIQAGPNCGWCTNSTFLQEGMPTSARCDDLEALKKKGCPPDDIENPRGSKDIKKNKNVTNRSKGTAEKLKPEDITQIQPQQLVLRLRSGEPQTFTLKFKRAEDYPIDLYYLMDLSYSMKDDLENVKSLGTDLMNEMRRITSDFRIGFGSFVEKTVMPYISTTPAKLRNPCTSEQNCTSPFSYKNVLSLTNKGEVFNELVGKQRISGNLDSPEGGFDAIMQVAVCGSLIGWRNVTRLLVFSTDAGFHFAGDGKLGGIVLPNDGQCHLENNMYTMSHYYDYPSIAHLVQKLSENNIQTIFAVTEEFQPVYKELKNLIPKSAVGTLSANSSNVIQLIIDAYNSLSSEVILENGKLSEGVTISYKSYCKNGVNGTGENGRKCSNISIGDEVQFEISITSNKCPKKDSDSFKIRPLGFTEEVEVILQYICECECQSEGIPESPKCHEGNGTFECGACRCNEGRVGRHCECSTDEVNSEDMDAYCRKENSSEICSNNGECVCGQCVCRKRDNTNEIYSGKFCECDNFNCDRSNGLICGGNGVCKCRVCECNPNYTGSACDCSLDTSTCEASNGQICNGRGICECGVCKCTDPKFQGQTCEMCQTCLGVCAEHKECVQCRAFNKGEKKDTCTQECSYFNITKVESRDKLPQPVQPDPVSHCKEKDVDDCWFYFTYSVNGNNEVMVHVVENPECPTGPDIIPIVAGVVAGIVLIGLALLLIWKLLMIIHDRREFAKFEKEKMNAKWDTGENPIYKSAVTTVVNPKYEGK
Sequence of Integrin alpha-4/beta-1 (P13612 whole entry): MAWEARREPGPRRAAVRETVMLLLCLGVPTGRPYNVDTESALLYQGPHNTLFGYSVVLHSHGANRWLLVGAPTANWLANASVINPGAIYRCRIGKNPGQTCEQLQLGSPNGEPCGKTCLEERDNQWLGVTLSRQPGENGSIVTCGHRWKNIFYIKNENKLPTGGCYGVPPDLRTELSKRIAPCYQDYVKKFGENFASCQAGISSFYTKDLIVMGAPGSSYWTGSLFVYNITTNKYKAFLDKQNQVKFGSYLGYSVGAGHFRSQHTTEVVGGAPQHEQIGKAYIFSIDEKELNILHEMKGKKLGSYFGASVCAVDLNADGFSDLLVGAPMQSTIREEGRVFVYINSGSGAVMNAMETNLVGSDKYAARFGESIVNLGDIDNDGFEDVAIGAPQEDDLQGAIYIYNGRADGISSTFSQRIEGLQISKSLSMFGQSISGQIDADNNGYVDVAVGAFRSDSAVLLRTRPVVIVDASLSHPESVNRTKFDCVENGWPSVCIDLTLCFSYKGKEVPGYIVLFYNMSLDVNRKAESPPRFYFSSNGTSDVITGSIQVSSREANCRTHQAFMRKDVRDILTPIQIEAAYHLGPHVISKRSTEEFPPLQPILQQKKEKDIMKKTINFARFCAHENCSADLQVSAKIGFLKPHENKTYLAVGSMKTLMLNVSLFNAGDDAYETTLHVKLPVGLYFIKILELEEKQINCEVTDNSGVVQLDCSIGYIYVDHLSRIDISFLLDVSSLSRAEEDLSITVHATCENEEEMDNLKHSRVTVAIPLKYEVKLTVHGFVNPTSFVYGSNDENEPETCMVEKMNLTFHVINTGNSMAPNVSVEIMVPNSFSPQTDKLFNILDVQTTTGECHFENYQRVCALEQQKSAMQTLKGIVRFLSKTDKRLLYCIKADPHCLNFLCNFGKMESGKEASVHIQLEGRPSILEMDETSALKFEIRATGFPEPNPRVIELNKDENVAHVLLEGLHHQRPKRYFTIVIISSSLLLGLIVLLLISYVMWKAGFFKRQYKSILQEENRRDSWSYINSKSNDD

Integrin alpha-5/beta-1 [4] = biological target: T3, Integrin alpha-5/beta-1; assay: Inhibition of alpha5beta1 integrin in human SW480 cells assessed as inhibition of cell adhesion to fibronectin incubated for 60 mins by crystal violet staining based analysis
Summary of the method: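 Adhesion of SW480 cells plated on fibronectin coated at 0.3 µg/ml, used to measure α5β1-mediated attachment. IC50 values are means ± S.D., n = 3 or higher.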

Integrin alpha-V/beta-1 [5] = biological target: T2, Integrin alpha-V/beta-1; assay: Inhibition of alphavbeta1 integrin (unknown origin) expressed in CHO cells assessed as inhibition of cell adhesion to fibronectin incubated for 60 mins by crystal violet staining based analysis
Summary of the method: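 Adhesion of CHOαv cells to fibronectin coated at 0.3 µg/ml, used to measure αvβ1-mediated attachment. IC50 values are means ± S.D., n = 3 or higher.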

Integrin alpha-V/beta-3 [6] = biological target: T1, Integrin alpha-V/beta-3; assay: Inhibition of alphavbeta3 integrin (unknown origin) expressed in human SW480 cells transfected with human beta3 assessed as inhibition of cell adhesion to fibrinogen incubated for 60 mins by crystal violet staining based analysis
Summary of the method: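 SW480 cells transfected with human β3, allowed to adhere to fibrinogen coated at 1 µg/ml, used to measure αvβ3-mediated attachment. IC50 values are means ± S.D., n = 3 or higher.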

Mus musculus [7] = organism: Mus musculus; assay: Antagonist activity at alpha5beta1 integrin/alphavbeta1 integrin in mouse tracheal rings assessed as inhibition of methacholine-induced airway hyperresponsiveness at 100 nM incubated with compound for 1 hr in presence of methacholine; type: tissue-based; conditions: Trachea, filed as antagonist
Summary of the method: (§1)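 Wild-type mouse tracheal rings incubated 12 h with IL-13 (100 ng/mL), then 1 h with compound or vehicle. Force generated was measured in response to a range of methacholine concentrations. Negative-control rings received no IL-13. n=3 rings per group; statistics by repeated measures of variance.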

Mus musculus [8] = organism: Mus musculus; assay: Antagonist activity at alpha5beta1 integrin/alphavbeta1 integrin in mouse tracheal rings assessed as inhibition of methacholine-induced airway hyperresponsiveness at 100 nM pretreated with IL-13 for 12 hrs followed by incubation with compound for 1 hr in presence of methacholine; type: tissue-based; conditions: Trachea, filed as antagonist; summary of the method: as §1
[9] = Apparent permeability of the compound across apical to basolateral side in human Caco-2 cells; type: ADME, cell-based
[10] = Apparent permeability of the compound across basolateral to apical side in human Caco-2 cells; type: ADME, cell-based

Sequence of Integrin alpha-V/beta-5 (P06756 31-889 limits assumed): as the sequence (P06756 31-889 limits assumed) above
Sequence of Integrin alpha-V/beta-5 (P06756 891-1048 limits assumed): as the sequence (P06756 891-1048 limits assumed) above
Sequence of Integrin alpha-V/beta-5 (P18084 24-799 limits assumed): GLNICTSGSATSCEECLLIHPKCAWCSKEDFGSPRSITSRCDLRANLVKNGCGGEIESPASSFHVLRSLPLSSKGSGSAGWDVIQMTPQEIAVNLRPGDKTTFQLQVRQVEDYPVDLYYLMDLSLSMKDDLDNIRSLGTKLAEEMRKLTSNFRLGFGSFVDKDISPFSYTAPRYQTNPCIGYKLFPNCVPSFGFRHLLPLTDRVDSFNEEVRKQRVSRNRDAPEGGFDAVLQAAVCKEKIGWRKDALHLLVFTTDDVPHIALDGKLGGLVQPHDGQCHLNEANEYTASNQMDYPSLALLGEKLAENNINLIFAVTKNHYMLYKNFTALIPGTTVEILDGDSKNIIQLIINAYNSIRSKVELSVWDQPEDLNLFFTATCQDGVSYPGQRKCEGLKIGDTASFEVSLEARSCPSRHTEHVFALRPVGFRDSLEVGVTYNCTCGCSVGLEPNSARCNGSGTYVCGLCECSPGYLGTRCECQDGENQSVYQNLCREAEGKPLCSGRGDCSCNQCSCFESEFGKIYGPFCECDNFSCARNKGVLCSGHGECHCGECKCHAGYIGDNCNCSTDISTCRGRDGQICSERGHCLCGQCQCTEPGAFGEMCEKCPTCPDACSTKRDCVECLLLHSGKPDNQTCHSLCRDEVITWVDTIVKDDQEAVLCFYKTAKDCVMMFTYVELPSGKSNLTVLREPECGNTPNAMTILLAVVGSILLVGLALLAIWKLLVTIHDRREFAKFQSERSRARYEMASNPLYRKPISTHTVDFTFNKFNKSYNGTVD

IC50 (Integrin alpha-5/beta-1 [4])	IC50 (Integrin alpha-V/beta-1 [5])	IC50 (Integrin alpha-V/beta-3 [6])	Compound	IC50 (Integrin alpha-V/beta-5)	IC50 (Integrin alpha-V/beta-3 [1])	IC50 (Integrin alpha-V/beta-1 [2])	IC50 (Integrin alpha-V/beta-6)	IC50 (Integrin alpha-5/beta-1 [3])	IC50 (Integrin alpha-V/beta-8)	IC50 (Integrin alpha-4/beta-1)	also measured
			N=C(N)Nc1cc(NC(=O)CCNC(=O)C23CC4CC(CC(C4)C2)C3)cc(C(=O)NCC(=O)NC[C@H](NC(=O)[C@@H]2CCCN2S(=O)(=O)c2ccccc2)C(=O)O)c1	> 10 µM	> 10 µM	< 0.0001 µM	> 10 µM	0.0014 µM	> 10 µM	0.1 µM	Ratio IC50 (Homo sapiens): > 100
0.9 µM	0.0009 µM	15 µM	N=C(N)NCCCCCCNC(=O)NC[C@H](NC(=O)[C@@H]1CCCN1S(=O)(=O)c1ccccc1)C(=O)O								
> 10 µM	0.0005 µM	> 10 µM	N=C(N)NCCCCC(=O)Nc1ccc(C[C@H](NC(=O)[C@@H]2CCCN2S(=O)(=O)c2ccccc2)C(=O)O)cc1								
0.11 µM		16.8 µM	CCCCCCCC(=O)Nc1cc(NC(=N)N)cc(C(=O)NCC(=O)NC[C@H](NC(=O)[C@@H]2CCCN2S(=O)(=O)c2ccccc2)C(=O)O)c1								
			N=C(N)Nc1cc(NC(=O)CCCC(=O)NC23CC4CC(CC(C4)C2)C3)cc(C(=O)NCC(=O)NC[C@H](NC(=O)[C@@H]2CCCN2S(=O)(=O)c2ccccc2)C(=O)O)c1	0.98 µM	> 10 µM	0.0003 µM	> 10 µM	0.001 µM	> 10 µM	0.161 µM	Ratio IC50 (Homo sapiens): > 100
0.032 µM		56 µM	N=C(N)Nc1cc(NC(=O)CCCN)cc(C(=O)NCC(=O)NC[C@H](NC(=O)[C@@H]2CCCN2S(=O)(=O)c2ccccc2)C(=O)O)c1								
0.5 µM	0.0008 µM		N=C(N)NCCCCCNC(=O)NC[C@H](NC(=O)[C@@H]1CCCN1S(=O)(=O)c1ccccc1)C(=O)O								
			N=C(N)Nc1cc(NC(=O)CNC(=O)C23CC4CC(CC(C4)C2)C3)cc(C(=O)NCC(=O)NC[C@H](NC(=O)[C@@H]2CCCN2S(=O)(=O)c2ccccc2)C(=O)O)c1	> 10 µM	> 10 µM	< 0.0001 µM	> 10 µM	0.0016 µM	> 10 µM	0.136 µM	
	0.032 µM	1.1 µM	N=C(N)Nc1cccc(C(=O)NCC(=O)NC[C@H](NC(=O)[C@@H]2CCCN2S(=O)(=O)c2ccccc2)C(=O)O)c1								inhibition (Mus musculus [7]): Active; inhibition (Mus musculus [8]): Active
			N=C(N)Nc1cc(NC(=O)CCCCNC(=O)C23CC4CC(CC(C4)C2)C3)cc(C(=O)NCC(=O)NC[C@H](NC(=O)[C@@H]2CCCN2S(=O)(=O)c2ccccc2)C(=O)O)c1	0.32 µM	> 10 µM	< 0.0001 µM	1.87 µM	0.0007 µM	6.83 µM	0.182 µM	Ratio IC50 (Homo sapiens): > 100
0.05 µM	0.158 µM	6.5 µM	N=C(N)Nc1cccc(C(=O)NNC(=O)NC[C@H](NC(=O)[C@@H]2CCCN2S(=O)(=O)c2ccccc2)C(=O)O)c1								
0.83 µM	0.316 µM	10 µM	N=C(N)NCCCCCC(=O)NC[C@H](NC(=O)[C@@H]1CCCN1S(=O)(=O)c1ccccc1)C(=O)O								
0.0026 µM	0.0008 µM	8.8 µM	N=C(N)Nc1cc(NC(=O)CCCNC(=O)C23CC4CC(CC(C4)C2)C3)cc(C(=O)NCC(=O)NC[C@H](NC(=O)[C@@H]2CCCN2S(=O)(=O)c2ccccc2)C(=O)O)c1	3 µM	> 10 µM	0.00014 µM	2.76 µM	0.0008 µM	> 10 µM	0.105 µM	Papp [9]: 0.37 10^-6 cm/s; Ratio IC50 (Homo sapiens): > 100; Papp [10]: 0.27 10^-6 cm/s
9.7 µM	0.004 µM	> 100 µM	N=C(N)NCCCCNC(=O)NC[C@H](NC(=O)[C@@H]1CCCN1S(=O)(=O)c1ccccc1)C(=O)O								
